CRFR2-BP antag – blocks CRF-induced signaling of the CRF-BP/CRF-R2 complex. HEK293 CRF-R2/CRF-BP, CRF-induced calcium fluorescence. inhibition, % at 11.8 µM. 350,000 compounds, 0.59% hits;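 active = inhibition of the ligand-induced calcium signal above about 50% at the single tested concentration, limit read from the data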
SIRT5 inh – sirtuin-5 (human) deacylase inhibition. Q9NXA8. Purified SirT5, succinyl-peptide AMC, trypsin-coupled fluorescence. inhibition, % at 15 µM. 330,000 compounds, 1.1% hits; in the data active = inhibition above about 15%
Target sequence (Q9NXA8 whole entry, looked up): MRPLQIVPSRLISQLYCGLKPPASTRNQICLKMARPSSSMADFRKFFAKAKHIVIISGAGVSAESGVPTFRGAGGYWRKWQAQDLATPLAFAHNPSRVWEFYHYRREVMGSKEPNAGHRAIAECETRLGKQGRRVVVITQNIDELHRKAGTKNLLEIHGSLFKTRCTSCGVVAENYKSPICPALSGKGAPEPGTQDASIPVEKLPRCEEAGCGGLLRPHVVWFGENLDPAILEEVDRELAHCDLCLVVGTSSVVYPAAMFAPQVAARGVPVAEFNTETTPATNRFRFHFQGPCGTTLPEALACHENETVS
PKA-R2B activ – activates the human PKA-R2B holoenzyme complex | P22694+P31323 | activation, % at 11.4 µM | 340,000 compounds, 0.079% hits | PKA-R2B holoenzyme dissociation, Cy5-IP20 fluorescence polarization; R2B truncated from residue 108, S112A mutant; 0% DMSO only, 100% 113 µM cGMP;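 active = activation above a cutoff set at the mean over all compounds plus 3 SD, cut at about 18% in these data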;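 also: higher means more holoenzyme dissociation and a rise in polarization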
PKA-R1A act – activates the PKA-R1A holoenzyme complex; PKA-R1A dissociation, Cy5-IP20 fluorescence polarization; scaled: DMSO 0%, 113 µM cGMP 100%; activation, % at 11.4 µM; P00514+P68181; 340,000 compounds, 0.083% hits; AID 504707;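 active = percent activation above the mean of all tested compounds plus 3 SD, cut at about 19% in these data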;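 also: higher means more PKAc released from R1A so a rise in polarization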
S100A4 MyoIIA – inhibitors of human S100A4 binding to myosin IIA peptide. S100A4/TAMRA-MyoIIA peptide fluorescence polarization. inhibition, % at 10.7 µM. 360,000 compounds, 0.14% hits;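 active = mean inhibition of at least 70% across replicates, with every replicate also reaching that level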
Target sequence (P26447 whole entry, looked up): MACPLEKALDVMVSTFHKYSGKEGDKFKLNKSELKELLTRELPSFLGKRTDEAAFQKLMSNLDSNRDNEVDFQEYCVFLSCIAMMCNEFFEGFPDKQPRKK
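Test system: S100A4 monomer protein; Medium: HEPES pH 7.2 with CaCl2, KCl, NaCl, DTT, Triton; Probe or stimulus: TAMRA-labelled myosin IIA heavy-chain peptide probe, 5 nM; Doses: one dose per compound; Times: polarization read 5 min after assay mix addition, stable 5–60 min; Benchmarks: neutral control DMSO, positive control TFP.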
Numbers stand for hits; i = inactive; nt = no result given; ! = repeats disagree. This is a sample that favours compounds with a hit; in the whole collection about 1.5% have one here.

SMILES	CRFR2-BP antag	SIRT5 inh	PKA-R2B activ	PKA-R1A act	S100A4 MyoIIA
C[C@@H]1CN([C@@H](C)CO)C(=O)c2cc(NS(=O)(=O)c3cccs3)ccc2O[C@@H](C)CCCCO[C@@H]1CN(C)Cc1ccc(C(F)(F)F)cc1	nt	19.0	nt	nt	i
O=C(c1ccc(Cl)c(S(=O)(=O)N2CCc3ccccc3C2)c1)N1CCN(c2ccccc2)CC1	i	nt	i	i	nt
COc1ccccc1-c1ccc2c(c1)O[C@H](CN(C)S(=O)(=O)c1ccccc1)[C@@H](C)CN([C@@H](C)CO)S2(=O)=O	nt	19.7	nt	nt	i
Cc1ccc(-c2ccc3c(c2)O[C@@H](CN(C)C(=O)C2CC2)[C@H](C)CN([C@H](C)CO)S3(=O)=O)cc1	nt	i	nt	nt	i
C[C@H]1CN([C@@H](C)CO)S(=O)(=O)c2ccc(C3=CCCCC3)cc2O[C@@H]1CN(C)S(=O)(=O)c1ccc(F)cc1	nt	33.3	nt	nt	i
CN(C)/C=C/C(=O)c1cccc(Cl)c1	i	nt	i	i	nt
COc1ccc(-c2nc(SCC(=O)N(CC(C)C)c3c(N)n(Cc4ccccc4)c(=O)[nH]c3=O)n[nH]2)cc1	i	i	i	i	i
CC(NC(=O)COC(=O)C1(C)CC1(Cl)Cl)c1ccccc1 (stereo not drawn)	54	i	i	i	i
CC(C)c1ccc(N2C(=O)CSC23C(=O)N2CCCc4cccc3c42)cc1 (stereo not drawn)	i	17.8	i	i	i
CNCCC(Oc1ccccc1OC)c1ccccc1 (stereo not drawn)	i	22	i	i	i
COc1ccccc1-c1ccc2c(c1)O[C@@H](CN(C)Cc1ccc3c(c1)OCO3)[C@@H](C)CN([C@@H](C)CO)S2(=O)=O	nt	21.2	nt	nt	i
O=C(O)c1cc(-c2ccc(/C=C3\NC(=O)N(c4ccc(Cl)cc4)C3=O)o2)ccc1Cl	i	20	i	i	i
CN(C)C(=O)c1cccc(-c2ccc(C3[C@@H]4CN(S(=O)(=O)c5ccccc5)C[C@H]3N4)cc2)c1 (stereo partly drawn)	nt	i	nt	nt	i
C/C(=N\NC(=O)c1ccc(Cl)cc1)c1cccs1	i	i	i	i	i
COc1cc(CN2CC3(CCN(C(C)=O)CC3)c3c([nH]c4cc(OC)ccc34)[C@H]2CO)cc(OC)c1	nt	nt	nt	nt	i
Cn1cnc(CCNC(=O)C[C@@H]2CC[C@@H]3[C@H](COC[C@@H](O)CN3C(=O)Nc3ccc(Cl)cc3)O2)c1	nt	19	nt	nt	i
CCOc1ccc(NC(=S)NCc2ccco2)cc1	i	17.1	i	i	i
COc1ccc(OC)c(S(=O)(=O)NC(C)CCc2ccccc2)c1 (stereo not drawn)	i	i	i	i	i
CO[C@H]1CN(C)C(=O)c2cc(NC(=O)C3CCC3)ccc2OC[C@@H](C)N(Cc2nccs2)C[C@H]1C	nt	i	nt	nt	i
C[C@H](CO)N1C[C@H](C)[C@H](CN(C)Cc2ccc(C(F)(F)F)cc2)Oc2ccc(NS(=O)(=O)c3cccs3)cc2C1=O	nt	16.5	nt	nt	i
CCOC(=O)C(Sc1nnc(-c2ccncc2)o1)C(C)=O (stereo not drawn)	94.2	nt	i	i	nt
CCOC(=O)C1=C(C)Nc2nnnn2C1c1cccnc1 (stereo not drawn)	i	nt	i	i	nt
CCN(c1ccccc1)S(=O)(=O)c1ccc(OC)c(NC(=O)Cc2ccc(F)cc2)c1	i	61	i	i	i
CC1=C(C#N)C(=O)NC1(C)O (stereo not drawn)	i	nt	i	i	i
COc1ccccc1C(=O)Nc1ccc2c(c1)C(=O)N(C)[C@H]1CC[C@H](CC(=O)Nc3cccc(C(C)C)c3)O[C@@H]1CO2	nt	19	nt	nt	i
SMILES	CRFR2-BP antag	SIRT5 inh	PKA-R2B activ	PKA-R1A act	S100A4 MyoIIA
CN1CCN(C(=O)C[C@H]2C[C@H]3c4cc(NC(=O)CC5CC5)ccc4O[C@H]3[C@@H](CO)O2)CC1	nt	i	nt	nt	i
CCCC#Cc1ccc2c(c1)O[C@@H](CN(C)C(=O)Nc1ccc(OC)cc1)[C@@H](C)CN([C@H](C)CO)S2(=O)=O	nt	i	nt	nt	i
Cc1cccc(S(=O)(=O)N2CCCCN3[C@H](CO)[C@@H](c4ccc(-c5ccccc5)cc4)[C@H]3C2)c1	nt	22	nt	nt	i
COc1cc(C(=O)NNC(=O)C2CC=CCC2C(=O)O)cc(OC)c1OC (stereo not drawn)	i	i	i	i	i
CNC[C@H]1Oc2ccc(NS(C)(=O)=O)cc2CC(=O)N([C@@H](C)CO)C[C@H]1C	nt	i	nt	nt	i
COc1ccc2c3c([nH]c2c1)[C@H](CO)N(C(=O)C1CCC1)CC31CN(C(=O)c2ccccn2)C1	nt	i	nt	nt	i
